Experimental data from different studies.
Compare with care: the assays were run in different laboratories.
MAPK14: Mitogen-activated protein kinase 14 (MAPK14, Homo sapiens, UniProt Q16539)
Dihydrofolate reductase: Dihydrofolate reductase (Bos taurus, UniProt P00376)

Oc1ccccc1-c1n[nH]cc1-c1ccnc2ccccc12 has an IC50 of 0.73 µM (MAPK14; enzyme activity, inhibitor, ADP detection).
For COc1ccc(-n2nc(C(=O)c3ccc(Nc4cnccn4)cc3)sc2=N)cc1, the IC50 was 11.7 µM (Dihydrofolate reductase; enzyme activity, inhibitor).
The IC50 of COc1cc(C=O)ccc1O is reported as 1350 µM (Sucrase-isomaltase, intestinal (Si, Rattus norvegicus, UniProt P23739); enzyme activity, inhibitor, absorbance).
NC(=O)c1nnn(Cc2cc(Cl)c(C(=O)c3ccc(Cl)cc3)c(Cl)c2)c1N has an IC50 of 1.75 µM (5-hydroxytryptamine receptor 1A (HTR1A, Homo sapiens, UniProt P08908); cAMP, antagonist).
For c1ccc(Cn2cc(-c3ccnc4ccccc34)c(-c3ccccn3)n2)cc1, the IC50 was 3 µM (MAPK14; enzyme activity, inhibitor, ADP detection).
Cc1cc(O)c(-c2ccc([C@@H](C)CN(C)C)cc2)c2c1[nH]c(=O)c1sccc12 has an IC50 of greater than 1 µM (Cyclin-dependent kinase 14, with cyclin Y (CDK14, Homo sapiens, UniProt O94921); enzyme activity, inhibitor).
For c1ccc(-c2n[nH]cc2-c2ccncn2)nc1, the IC50 was 1.5 µM (MAPK14; enzyme activity, inhibitor, ADP detection).
With COc1ccc(N2N=C(C(=O)c3ccc(Nc4cnccn4)cc3)SC2=C(C#N)C#N)cc1 the IC50 was 0.36 µM (Dihydrofolate reductase; enzyme activity, inhibitor).
c1ccc(-c2occc2-c2ccnc3ccccc23)nc1 gave an IC50 of greater than 30 µM (MAPK14; enzyme activity, inhibitor, ADP detection).
N=c1sc(C(=O)c2ccc(Nc3cnccn3)cc2)nn1-c1ccccc1 has an IC50 of 6.49 µM (Dihydrofolate reductase; enzyme activity, inhibitor).
CNCc1cc(-c2cc(O)ccc2OC(F)(F)F)ccc1F has an IC50 of roughly 18 µM (Estrogen receptor (ESR1, Homo sapiens, UniProt P03372, Y537S); coactivator recruitment, TR-FRET).
For NC/C(=C\F)COc1cccc(Cn2c(=S)[nH]c(=O)c3[nH]cnc32)c1, the IC50 was 0.005 µM (Amine oxidase [copper-containing] 3 (Rattus norvegicus, UniProt O08590); enzyme activity, inhibitor).
